Active and inactive are the calls of the source. No cut-off for these calls is given here.
What was measured:
Oryctolagus cuniculus [1] = experiment: Percentage change of IOP in rabbits after 8 hr administration (1%) of compound; type: functional
How it was run: (§1)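 Rabbits received 1% or 2.5% drug solution in pH 7.4 buffer or saline in both eyes, at least four per group. A control group of at least three rabbits received carrier only. IOP was read by pneumatonometer in unrestrained, unanesthetized animals after one drop of 0.5% propacaine diluted 1:2 with saline. Readings were taken at 30 and 60 min and at 2–8 h. Values are mean ± SE, with significance by Student's t test.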

Oryctolagus cuniculus [2] = experiment: Effect on IOP of rabbits 1 hr after administration (1%); type: functional
How it was run: (§2)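 IOP was read by pneumatonometer in unrestrained, unanesthetized rabbits after local propacaine drops. Drug was given as a 1% or 2.5% solution in pH 7.4 buffer or saline to both eyes, at least four rabbits per group; controls (at least three) received carrier only. Readings were taken at 30 and 60 min and at 2, 3, 4, 6 and 8 h. Values are mean ± SE; Student's t test.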

Oryctolagus cuniculus [3] = experiment: Effect on IOP of rabbits 3h after administration (1%); type: functional; how it was run: as §2
Oryctolagus cuniculus [4] = experiment: Percentage change of IOP in rabbits after 1 hr administration (1%) of compound; type: functional; how it was run: as §2
Oryctolagus cuniculus [5] = experiment: Effect on IOP of rabbits 4 hr after administration (1%); type: functional; how it was run: as §2
Oryctolagus cuniculus [6] = experiment: Effect on IOP of rabbits 30 mins after administration (1%); type: functional; how it was run: as §2
Oryctolagus cuniculus [7] = experiment: Effect on IOP of rabbits 6 hr after administration (1%); type: functional; how it was run: as §2
Oryctolagus cuniculus [8] = experiment: Percentage change of IOP in rabbits after 4 hr administration (1%) of compound; type: functional; how it was run: as §1
Oryctolagus cuniculus [9] = experiment: Effect on IOP of rabbits 0 min after administration (1%); type: functional; how it was run: as §2
Oryctolagus cuniculus [10] = experiment: Effect on IOP of rabbits 2 hr after administration (1%); type: functional; how it was run: as §2
Oryctolagus cuniculus [11] = experiment: Percentage change of IOP in rabbits after 2 hr administration (1%) of compound; type: functional; how it was run: as §2
Oryctolagus cuniculus [12] = experiment: Percentage change of IOP in rabbits after 6 hr administration (1%) of compound; type: functional; how it was run: as §1
Oryctolagus cuniculus [13] = experiment: Percentage change of IOP in rabbits after 5 hr administration (1%) of compound; type: functional; how it was run: as §1
Oryctolagus cuniculus [14] = experiment: Percentage change of IOP in rabbits after 30 min administration (1%) of compound; type: functional; how it was run: as §1
Oryctolagus cuniculus [15] = experiment: Percentage change of IOP in rabbits after 3h administration (1%) of compound; type: functional; how it was run: as §1
Oryctolagus cuniculus [16] = experiment: Effect on IOP of rabbits 5 hr after administration (1%); type: functional
Oryctolagus cuniculus [17] = experiment: Percentage change of IOP in rabbits after 0 min administration (1%) of compound; type: functional; how it was run: as §2
Oryctolagus cuniculus [18] = experiment: Effect on IOP of rabbits 6 hr min after administration (1%); type: functional; how it was run: as §2
Oryctolagus cuniculus [19] = experiment: Percentage change of IOP in rabbits after 3h administration (2.5%) of compound; type: functional; how it was run: as §1
Oryctolagus cuniculus [20] = experiment: Concentration of propranolone oxime in iris-ciliary body of rabbit after 120 min administration of compound; N/A= no oxime can be present after administration of propranolone hydrochloride; type: functional, organism-based
How it was run: (§3)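 Adult male New Zealand albino rabbits (2.5–3.5 kg), at least four per time point. 100 µL of a 1% solution in saline was instilled topically into both eyes. Animals were killed at 30, 60 or 120 min. Cornea and iris-ciliary body were homogenized in methanol to 10% homogenates and deproteinized by centrifugation. Aqueous humor was analysed undiluted. HPLC was calibrated against spiked control-rabbit tissue. Values are mean ± SE, µg/g.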

Oryctolagus cuniculus [21] = experiment: Concentration in aqueous humor of rabbit after 30 min administration of compound; type: functional, organism-based; settings: Aqueous humor of eyeball; how it was run: as §3
Oryctolagus cuniculus [22] = experiment: Concentration in cornea of rabbit after 30 min administration of compound; type: functional, organism-based; how it was run: as §3
Oryctolagus cuniculus [23] = experiment: Effect on IOP of rabbits 6 hr min after administration (2.5%); type: functional; how it was run: as §2
Oryctolagus cuniculus [24] = experiment: Percentage change of IOP in rabbits after 4 hr administration (2.5%) of compound; type: functional; how it was run: as §1
Oryctolagus cuniculus [25] = experiment: Percentage change of IOP in rabbits after 0 min administration (2.5%) of compound; type: functional; how it was run: as §2
Oryctolagus cuniculus [26] = experiment: Effect on IOP of rabbits 8 hr min after administration (1%); type: functional; how it was run: as §2
Oryctolagus cuniculus [27] = experiment: Effect on IOP of rabbits 0 min after administration (2.5%); type: functional; how it was run: as §2
Oryctolagus cuniculus [28] = experiment: Percentage change of IOP in rabbits after 60 min administration (2.5%) of compound; type: functional; how it was run: as §1
Oryctolagus cuniculus [29] = experiment: Effect on IOP of rabbits 60 min after administration (1%); type: functional; how it was run: as §2
Oryctolagus cuniculus [30] = experiment: Percentage change of IOP in rabbits after 2 hr administration (2.5%) of compound; type: functional; how it was run: as §2
Oryctolagus cuniculus [31] = experiment: Effect on IOP of rabbits 3h after administration (2.5%); type: functional; how it was run: as §2
Oryctolagus cuniculus [32] = experiment: Concentration of propranolone oxime in cornea of rabbit after 60 min administration of compound; N/A= no oxime can be present after administration of propranolone hydrochloride; type: functional, organism-based; how it was run: as §3
Oryctolagus cuniculus [33] = experiment: Percentage change of IOP in rabbits after 6 hr administration (2.5%) of compound; type: functional; how it was run: as §1
Oryctolagus cuniculus [34] = experiment: Concentration in cornea of rabbit after 60 min administration of compound; type: functional, organism-based; how it was run: as §3
Oryctolagus cuniculus [35] = experiment: Effect on IOP of rabbits 60 mins after administration (2.5%); type: functional; how it was run: as §2
Oryctolagus cuniculus [36] = experiment: Concentration of propranolone oxime in iris-ciliary body of rabbit after 30 min administration of compound; N/A= no oxime can be present after administration of propranolone hydrochloride; type: functional, organism-based; how it was run: as §3
Oryctolagus cuniculus [37] = experiment: Percentage change of IOP in rabbits after 8 hr administration (2.5%) of compound; type: functional; how it was run: as §1
Oryctolagus cuniculus [38] = experiment: Effect on IOP of rabbits 30 mins after administration (2.5%); type: functional; how it was run: as §2
Oryctolagus cuniculus [39] = experiment: Effect on IOP of rabbits 4 hr after administration (2.5%); type: functional; how it was run: as §2
Oryctolagus cuniculus [40] = experiment: Effect on IOP of rabbits 8 hr min after administration (2.5%); type: functional; how it was run: as §2
Oryctolagus cuniculus [41] = experiment: Concentration of propranolone oxime in cornea of rabbit after 30 min administration of compound; N/A= no oxime can be present after administration of propranolone hydrochloride; type: functional, organism-based; how it was run: as §3
Oryctolagus cuniculus [42] = experiment: Concentration of propranolone oxime in aqueous humor of rabbit after 30 min administration of compound; N/A= no oxime can be present after administration of propranolone hydrochloride; type: functional, organism-based; settings: Aqueous humor of eyeball; how it was run: as §3
Oryctolagus cuniculus [43] = experiment: Concentration of propranolone oxime in aqueous humor of rabbit after 120 min administration of compound; N/A= no oxime can be present after administration of propranolone hydrochloride; type: functional, organism-based; settings: Aqueous humor of eyeball; how it was run: as §3
Oryctolagus cuniculus [44] = experiment: Concentration in iris-ciliary body of rabbit after 30 min administration of compound; type: functional, organism-based; how it was run: as §3
Oryctolagus cuniculus [45] = experiment: Effect on IOP of rabbits 2 hr after administration (2.5%); type: functional; how it was run: as §2
Oryctolagus cuniculus [46] = experiment: Concentration of propranolone oxime in cornea of rabbit after 120 min administration of compound; N/A= no oxime can be present after administration of propranolone hydrochloride; type: functional, organism-based; how it was run: as §3
Oryctolagus cuniculus [47] = experiment: Percentage change of IOP in rabbits after 60 min administration (1%) of compound; type: functional; how it was run: as §1
Oryctolagus cuniculus [48] = experiment: Concentration of propranolone oxime in iris-ciliary body of rabbit after 60 min administration of compound; N/A= no oxime can be present after administration of propranolone hydrochloride; type: functional, organism-based; how it was run: as §3
Oryctolagus cuniculus [49] = experiment: Concentration in aqueous humor of rabbit after 60 min administration of compound; type: functional, organism-based; settings: Aqueous humor of eyeball; how it was run: as §3
Oryctolagus cuniculus [50] = experiment: Percentage change of IOP in rabbits after 30 min administration (2.5%) of compound; type: functional; how it was run: as §1
Oryctolagus cuniculus [51] = experiment: Concentration of propranolone oxime in aqueous humor of rabbit after 60 min administration of compound; N/A= no oxime can be present after administration of propranolone hydrochloride; type: functional, organism-based; settings: Aqueous humor of eyeball; how it was run: as §3

Compound `CC(C)(C)NC[C@H](O)COc1nsnc1N1CCOCC1` (stereo in doubt; 1b) [TIMOLOL] has a Change (Oryctolagus cuniculus [1]) of over 9.8%, an IOP (Oryctolagus cuniculus [2]) of 27.25 mmHg and an IOP (Oryctolagus cuniculus [3]) of 25 mmHg. The Change (Oryctolagus cuniculus [4]) was 6.65%, the IOP (Oryctolagus cuniculus [5]) was 24.88 mmHg and the IOP (Oryctolagus cuniculus [6]) was 26 mmHg. The IOP (Oryctolagus cuniculus [7]) was 25.58 mmHg, the Change (Oryctolagus cuniculus [8]) was 14.8% and the IOP (Oryctolagus cuniculus [9]) was 29.19 mmHg. It also gave an IOP (Oryctolagus cuniculus [10]) of 27.21 mmHg, a Change (Oryctolagus cuniculus [11]) of 6.78% and a Change (Oryctolagus cuniculus [12]) of 12.4%. The Change (Oryctolagus cuniculus [13]) was 16.9%, the Change (Oryctolagus cuniculus [14]) was over -10.93% and the Change (Oryctolagus cuniculus [15]) was 14.3%. It also gave an IOP (Oryctolagus cuniculus [16]) of 24.25 mmHg and a Change (Oryctolagus cuniculus [17]) of 0%.

`CC(C)NCC(O)COc1cccc2ccccc12` (stereo not drawn) [PROPRANOLOL] was tested, and the IOP (Oryctolagus cuniculus [18]) was 29 mmHg, the Change (Oryctolagus cuniculus [19]) was 1.18% and the Concentration (Oryctolagus cuniculus [20]) was “inactive”. The Change (Oryctolagus cuniculus [1]) was -1.95%, the Concentration (Oryctolagus cuniculus [21]) was 1.3 µg/g and the IOP (Oryctolagus cuniculus [3]) was 27.4 mmHg. It also gave a Concentration (Oryctolagus cuniculus [22]) of 47.1 µg/g, an IOP (Oryctolagus cuniculus [23]) of 25.4 mmHg and a Change (Oryctolagus cuniculus [24]) of 0.79%. It also gave a Change (Oryctolagus cuniculus [25]) of 0%, an IOP (Oryctolagus cuniculus [26]) of 30.2 mmHg and an IOP (Oryctolagus cuniculus [5]) of 28.2 mmHg. The IOP (Oryctolagus cuniculus [27]) was 25.4 mmHg, the IOP (Oryctolagus cuniculus [6]) was 29 mmHg and the Change (Oryctolagus cuniculus [28]) was over 9.84%. For the same compound, the IOP (Oryctolagus cuniculus [29]) was 27.6 mmHg, the Change (Oryctolagus cuniculus [8]) was -8.44% and the Change (Oryctolagus cuniculus [30]) was 1.18%. The IOP (Oryctolagus cuniculus [9]) was 30.8 mmHg, the IOP (Oryctolagus cuniculus [31]) was 25.7 mmHg and the Concentration (Oryctolagus cuniculus [32]) was “inactive”. It also gave an IOP (Oryctolagus cuniculus [10]) of 29.1 mmHg, a Change (Oryctolagus cuniculus [33]) of 0% and a Change (Oryctolagus cuniculus [11]) of -5.52%. The Concentration (Oryctolagus cuniculus [34]) was 14.5 µg/g, the IOP (Oryctolagus cuniculus [35]) was 27.9 mmHg and the Concentration (Oryctolagus cuniculus [36]) was “inactive”. It also gave a Change (Oryctolagus cuniculus [37]) of -0.79%, an IOP (Oryctolagus cuniculus [38]) of 27.6 mmHg and an IOP (Oryctolagus cuniculus [39]) of 25.6 mmHg. For the same compound, the IOP (Oryctolagus cuniculus [40]) was 25.2 mmHg, the Concentration (Oryctolagus cuniculus [41]) was “inactive” and the Change (Oryctolagus cuniculus [12]) was -5.84%. For the same compound, the Concentration (Oryctolagus cuniculus [42]) was “inactive”, the Concentration (Oryctolagus cuniculus [43]) was “inactive” and the Change (Oryctolagus cuniculus [14]) was over -9.1%. For the same compound, the Concentration (Oryctolagus cuniculus [44]) was 8.1 µg/g, the IOP (Oryctolagus cuniculus [45]) was 25.7 mmHg and the Change (Oryctolagus cuniculus [15]) was -11.04%. The Change (Oryctolagus cuniculus [17]) was 0%, the Concentration (Oryctolagus cuniculus [46]) was “inactive” and the Change (Oryctolagus cuniculus [47]) was over -10.39%. For the same compound, the Concentration (Oryctolagus cuniculus [48]) was “inactive”, the Concentration (Oryctolagus cuniculus [49]) was 0.3 µg/g and the Change (Oryctolagus cuniculus [50]) was over 8.66%. For the same compound, the Concentration (Oryctolagus cuniculus [51]) was “inactive”.
